# Laboratory results reported in ChEMBL document CHEMBL1144928, “Antimalarial activity of novel 1,2,5,6-tetraoxacycloalkanes and 1,2,5-trioxacycloalkanes” (J Med Chem, 2003).
# Columns and labels:
# FM3A = experiment: Compound was tested in vitro cytotoxicity against FM3A cell; format: functional, cell-based; settings: Mus musculus
# In short: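 Cytotoxicity control used mouse mammary tumor FM3A cells in culture. The 50% inhibitory concentration (EC50) was determined by a previously reported protocol.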
# Plasmodium falciparum [1] = experiment: In vitro antimalarial activity against Plasmodium falciparum; format: functional, organism-based
# In short: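 Tested against chloroquine-sensitive P. falciparum FCR-3 strain in culture. EC50 was determined by a previously reported protocol.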
# [2] = (§1) Selectivity index was determined; format: functional
# In short: (§2)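 Selectivity was calculated as the mean EC50 for FM3A cells divided by the mean EC50 for P. falciparum FCR-3.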
# Mus musculus [3] = experiment: Compound was tested in vitro Antimalarial activity against Plasmodium berghei in infected mice (Mus musculus) administered intraperitoneally; format: functional; settings: ip
# In short: (§3)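 Mice infected with P. berghei NK 65 strain, in groups of five, were dosed once daily on days 0–3 with a range of concentrations in olive oil. Dosing was intraperitoneal or oral.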
# Mus musculus [4] = experiment: Compound was tested in vitro Antimalarial activity against Plasmodium berghei in infected mice (Mus musculus) administered per orally; format: functional; settings: po; in short: as §3
# [5] = as §1; format: functional; in short: as §2; remark: listed apart in the source
# Plasmodium falciparum [6] = experiment: In vitro antimalarial activity against […]; format: functional, organism-based
Compound,EC50 (FM3A),EC50 (Plasmodium falciparum [1]),Selectivity [2],ED50 (Mus musculus [3]),ED90 (Mus musculus [3]),ED50 (Mus musculus [4]),EC50 [5],EC50 (Plasmodium falciparum [6]),ED90 (Mus musculus [4])
CC1(CI)CCOC2(c3ccccc3)C3CCC(C3)C2OO1 (stereo unspecified),15 µM,0.005 µM,3000,–,–,–,–,–,–
c1ccc(C23OOCCCOOC2C2CCC3C2)cc1 (stereo unspecified),45 µM,0.19 µM,–,13 mg/kg,50 mg/kg,> 100 mg/kg,237 µM,–,–
CC1(C2OOC3C4CCC(C4)C3(c3ccccc3)OO2)CCCC1 (stereo unspecified),5.9 µM,0.13 µM,45,–,–,–,–,–,–
CC1(CI)COC2(c3ccccc3)C3CCC(C3)C2OO1 (stereo unspecified),11 µM,1 µM,11,–,–,–,–,–,–
c1ccc(C2OOC3C4CCC(C4)C3(c3ccccc3)OO2)cc1 (stereo unspecified),13 µM,1.5 µM,9,–,–,–,–,–,–
c1ccc(C23OOC(C4CCCCC4)OOC2C2CCC3C2)cc1 (stereo unspecified),–,–,52,70 mg/kg,> 100 mg/kg,–,–,0.21 µM,–
c1ccc(C23OOC4(CCCCC4)OOC2C2CCC3C2)cc1 (stereo unspecified) [TETRACYCLOALKANES],11 µM,0.45 µM,24,–,–,–,–,–,–
Fc1ccc(C2OOC3C4CCC(C4)C3(c3ccccc3)OO2)cc1 (stereo unspecified),11 µM,1 µM,11,–,–,–,–,–,–
CC1(CI)CCOOC2(c3ccccc3)C3CCC(C3)C2OO1 (stereo unspecified),11 µM,0.15 µM,73,–,–,–,–,–,–
C[C@@H]1CC[C@H]2[C@@H](C)C(=O)O[C@@H]3O[C@@]4(C)CC[C@@H]1[C@]32OO4 [ARTEMISININ],–,–,1000,5.4 mg/kg,13 mg/kg,32 mg/kg,–,–,89 mg/kg
